≈ marks a conversion by molar mass, not a printed value. Calls of active or inactive are those of the source. The rule behind the calls is not given here.
Assays:
Format in all cases: functional
[1] = system: HCT-15; assay: Cytotoxicity against human HCT15 cells after 72 hrs; settings: for EC50: HCT-15, 72 h, read-out: ED50 (the source's name)
Method in brief: (§1)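 Cells kept in RPMI with 10% FBS at 37 °C, 5% CO2, humidified. Log-phase cells exposed in triplicate to 1.0-100 µg/mL for 72 h at 37 °C. Cell density read by protein analysis. ED50 (dose giving 50% inhibition of control growth) estimated from semilog plot of concentration (µg/mL) versus percent viable cells.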

[2] = system: UISO-SQC1; assay: (§2) Cytotoxicity against human UISO-SQC1 cells after 72 hrs; method in brief: as §1
[3] = system: OVCAR-5; assay: Cytotoxicity against human OVCAR5 cells after 72 hrs; settings: OVCAR-5, 72 h, read-out: ED50 (the source's name); method in brief: as §1
[4] = as §2; settings: UISO-SQC1, 72 h, read-out: ED50 (the source's name); method in brief: as §1

Compound | Activity [1] | Activity [2] | EC50 [3] [µg/mL] | EC50 [1] [µg/mL] | EC50 [4] [µg/mL]
CCCCCCCCCCCC(=O)O[C@H]1[C@H](O[C@@H]2[C@@H](O)[C@H]3OC(=O)CCCCCCCCCC(CCCCC)O[C@@H]4O[C@H](C)[C@@H](O)[C@H](O)[C@H]4OC3O[C@H]2C)O[C@@H](C)[C@H](O[C@@H]2O[C@@H](C)[C@H](OC(C)=O)[C@@H](O)[C@H]2O[C@@H]2O[C@H](CO)[C@@H](O)[C@H](O)[C@H]2O)[C@H]1O (stereo not given in full) [MURUCIN 1] | inactive | inactive | 5 (≈ 4.08 µM) |  | 
CCCCCCCCCCCC(=O)O[C@H]1[C@H](O[C@@H]2[C@@H](O)[C@H]3OC(=O)CCCCCCCCCC(CCCCC)O[C@@H]4O[C@H](C)[C@@H](O)[C@H](O)[C@H]4OC3O[C@H]2C)O[C@@H](C)[C@H](O[C@@H]2O[C@@H](C)[C@H](OC(=O)CC)[C@@H](O)[C@H]2O[C@@H]2O[C@H](CO)[C@@H](O)[C@H](O)[C@H]2O)[C@H]1O (stereo not given in full) [MURUCIN 2] |  |  | > 20 | > 20 | > 20
CCCCCCCCCCCC(=O)O[C@H]1[C@H](O[C@@H]2[C@@H](O)[C@H]3OC(=O)CCCCCCCCCC(CCCCC)O[C@@H]4O[C@H](C)[C@@H](O)[C@H](O)[C@H]4OC3O[C@H]2C)O[C@@H](C)[C@H](O[C@@H]2O[C@@H](C)[C@H](OC(=O)CCC)[C@@H](O)[C@H]2O[C@@H]2O[C@H](CO)[C@@H](O)[C@H](O)[C@H]2O)[C@H]1O (stereo not given in full) [MURUCIN 3] |  |  | > 20 | > 20 | > 20
CCCCCCCCCCCC(=O)O[C@H]1[C@H](O[C@@H]2[C@@H](O)[C@H]3OC(=O)CCCCCCCCCC(CCCCC)O[C@@H]4O[C@H](C)[C@@H](O)[C@H](O)[C@H]4OC3O[C@H]2C)O[C@@H](C)[C@H](O[C@@H]2O[C@@H](C)[C@H](OC(=O)C(C)CC)[C@@H](O)[C@H]2O[C@@H]2O[C@H](CO)[C@@H](O)[C@H](O)[C@H]2O)[C@H]1O (stereo not given in full) [MURUCIN 4] |  |  | > 20 | > 20 | > 20
CCCCCCCCCCCC(=O)O[C@H]1[C@H](O[C@@H]2[C@@H](O)[C@H]3OC(=O)CCCCCCCCCC(CCCCC)O[C@@H]4O[C@H](C)[C@@H](O)[C@H](O)[C@H]4OC3O[C@H]2C)O[C@@H](C)[C@H](O[C@@H]2O[C@@H](C)[C@H](OC(=O)C(C)C(C)O)[C@@H](O)[C@H]2O[C@@H]2O[C@H](CO)[C@@H](O)[C@H](O)[C@H]2O)[C@H]1O (stereo not given in full) [MURUCIN 5] |  |  | > 20 | > 20 | > 20

— ChEMBL document CHEMBL1141764, “Pentasaccharide glycosides from the roots of Ipomoea murucoides” (2005)
